# Compound activity from PubChem.
# Plk1 PBD FP = inhibitors of human Plk1 polo box domain binding; P53350; Plk1 PBD phosphopeptide binding, fluorescence polarization; inhibition, %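 (tested at about 20 µM)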; 0.13% of 97,000 active; in the data active = inhibition above about 34%, passing the limit was not always enough
# Target sequence (P53350 whole entry, looked up, the tested form may be a part): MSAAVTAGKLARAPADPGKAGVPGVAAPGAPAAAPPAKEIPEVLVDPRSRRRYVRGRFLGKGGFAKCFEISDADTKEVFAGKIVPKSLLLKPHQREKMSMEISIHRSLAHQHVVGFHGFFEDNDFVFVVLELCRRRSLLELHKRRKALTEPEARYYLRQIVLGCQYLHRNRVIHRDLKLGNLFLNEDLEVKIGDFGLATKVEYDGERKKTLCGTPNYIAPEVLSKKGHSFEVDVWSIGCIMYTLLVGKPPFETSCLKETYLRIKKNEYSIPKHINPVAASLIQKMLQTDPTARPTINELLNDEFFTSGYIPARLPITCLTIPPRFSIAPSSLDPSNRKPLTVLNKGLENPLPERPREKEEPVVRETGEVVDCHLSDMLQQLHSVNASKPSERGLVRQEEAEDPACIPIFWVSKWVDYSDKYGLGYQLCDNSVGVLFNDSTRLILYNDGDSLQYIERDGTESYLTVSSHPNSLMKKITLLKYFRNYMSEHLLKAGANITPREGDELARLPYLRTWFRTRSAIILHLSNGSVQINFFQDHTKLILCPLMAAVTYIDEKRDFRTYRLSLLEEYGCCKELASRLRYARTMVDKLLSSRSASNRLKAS
# LYP inh 2 = blocks human PTPN22 phosphatase activity; Q9Y2R2; recombinant LYP catalytic domain, DiFMUP fluorescence; inhibition, % at 2 µM; 0.21% of 96,000 active; AID 640;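 active = inhibition at 2 µM at or above a set limit, the screen mean plus 3 SD, cut at about 24% in these data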;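 note: 0% = DMSO with enzyme and 100% = enzyme fully blocked by orthovanadate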
# EphB4 antag = EphB4-ephrin-B2 interaction antagonism; P54760; EphB4 LBD / TNYL-RAW-Alexa532 peptide, fluorescence polarization; inhibition, % at 7 µM; 0.15% of 97,000 active; AID 720;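 active = inhibition above the screen-wide mean inhibition plus 3 SD, cut at about 15% in these data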;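 note: 0% = DMSO wells and 100% = excess unlabeled TNYL-RAW peptide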
# LYP act = LYP (human) phosphatase activation. Q9Y2R2. recombinant LYP, DiFMUP fluorescence; 0 = plate median, 100 = signal doubled. activation, % at 2 µM. 0.11% of 96,000 active. AID 697;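 active = activation at 2 µM above a set limit, the mean plus 5 SD, cut at about 37% in these data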
# HIV Rev-RRE inh = inhibitors of HIV-1 Rev-RRE RNA interaction | inhibition, % at 8 µM | 0.79% of 97,000 active | P05866 | Rev peptide-RRE RNA binding, FRET | AID 704;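 active = inhibition above the screen-wide mean plus 3 SD, cut at about 35% in these data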;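 note: 0% = median DMSO wells and 100% = median Neomycin B control wells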
#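 Test system: labelled RRE RNA duplex and labelled Rev peptide. Times: 5 min compound–RNA preincubation, then 15 min with peptide, 25 °C. Doses: single-dose 8 µM. Measured by: FRET, excitation 480 nm, emission 540 nm donor and 671 nm acceptor. Measure: % inhibition of FRET ratio versus controls.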
# PLK1 inh = PLK1 (human) kinase inhibition. recombinant PLK1 kinase, TR-FRET peptide phosphorylation. inhibition, % at 10 µM. 0.53% of 97,000 active. P53350;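 active = inhibition of 50% or more in the single-concentration screen; inactive = inhibition below 50%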;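 note: 0% = DMSO max control and 100% = H-89 dihydrochloride min control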
# * hit, by the source's call; . = no result shown; [ ] = dose if it differs, or a comment. Hits are enriched below; roughly 2% of the tested compounds scored in any of these assays.
SMILES,Plk1 PBD FP,LYP inh 2,EphB4 antag,LYP act,HIV Rev-RRE inh,PLK1 inh
CCCS(=O)(=O)N1CCN(c2ccccc2F)CC1,-13,12,-3,-9,5,-10
COc1ccc(NC(=O)C2CCCO2)cc1Cl (stereo not given),-9,24*,-1,-25,8,-6
CN(CC(=O)Nc1nccs1)S(=O)(=O)c1ccc(F)cc1,1,8,-3,-6,4,53*
COC(=O)C(O)(CC(=O)Nc1ccccc1OC)C(F)(F)F (stereo not given),-8,-5,6,4,10,-3
COc1ccc2[nH]c(=O)c(CN(C(=O)c3ccccn3)C3CCCCC3)cc2c1,-17,4,-10,-4,5,-8
O=C(O)CCC(=O)Nc1ccc(-c2nnc(-c3ccco3)o2)cc1,12,.,-7,.,5,53*
O=S(=O)(c1ccccc1)c1nc(-c2cccs2)oc1NCCCn1ccnc1,-7,-3,4,-1,6,-15
COC(=O)C1C2C=CC3(CN(C(C)C)C(=O)C13)O2 (stereo not given),13,.,4,.,10,55*
Cc1cc(C)c2cc3c(N)c(C(=O)N4CCc5ccccc5C4)sc3nc2c1,-7,14,3,-12,72*,-9
N#C/C(=C\N1CCOCC1)c1ccccc1,-15,7,-2,-6,2,-4
CC(=O)c1c[nH]c2ccc(C)cc2c1=O,15,-1,-6,4,14,-7
O=C(OCC(=O)N1CCN(c2ccccc2)CC1)c1cccc(Cl)c1,-12,1,9,1,9,-6
Cc1ccc(/C=C/c2nc3ccccc3s2)s1,4,15,7,-16,23,-9
Cc1csc(C(=O)O)c1-n1cccc1,29,10,-6,-9,1,55*
CN1C(=O)c2cccc(NCCCN3C(=O)c4ccccc4C3=O)c2C1=O,-18,5,2,-6,58*,2
CCn1c(CSc2nc3ccccc3s2)nnc1SCC(=O)c1ccc(Cl)cc1,3,1,6,-3,0,-2
CC1CCc2c(sc3nc(C4CC4)nc(N4CCN(C(=O)c5ccco5)CC4)c23)C1 (stereo not given),-11,11,-5,-12,4,-12
Cc1ccc(-c2nn(C)c(=O)c3ccccc23)cc1CNC(=O)CN1CCOCC1,-7,-1,-4,-5,1,-9
Cc1sc2nc(CN(Cc3ccccc3)C(=O)NC3CCCCC3)[nH]c(=O)c2c1C,-9,-7,-4,8,8,50*
COc1ccc(CN(Cc2cc3cc(OC)c(OC)cc3[nH]c2=O)C(=O)NC2CCCCC2)cc1,23,-4,2,2,6,-14
Cc1n[nH]c(C)c1S(=O)(=O)N1CCCC(C(=O)Nc2ccc3c(c2)OCCO3)C1 (stereo not given),20,-5,-5,4,4,0
CCC(C)N=Cc1c(NCc2ccco2)nc2c(C)cccn2c1=O (stereo not given),3,9,3,-6,9,-6
O=C(Nc1ccccc1)C1CCCCC1,-22,-7,5,9,11,0
O=C(NCc1cccs1)c1cc2ccccc2o1,19,5,6,-8,4,-9
CCOc1cc(/C=C(\C#N)c2[nH]nc(N)c2C#N)ccc1O,-5,1,4,0,22,69*
SMILES,Plk1 PBD FP,LYP inh 2,EphB4 antag,LYP act,HIV Rev-RRE inh,PLK1 inh
C(=C/c1ccnc2nc(SC/C=C/c3ccccc3)nn12)/c1ccccc1,-32,33*,-4,-31,-4,-1
CCNC(=O)COc1cc(C)c(Cl)c(C)c1,11,25*,1,-25,3,-8
COc1ccc(N=Nc2nc3ccc(Br)cc3n2C)cc1,40,-5,-11,7,101*[fluorescence artefact?],-4
COc1ccc(C2(CNC(C)=O)CCOCC2)cc1OC,12,.,-7,.,6,62*
CS(=O)(=O)c1ccccc1-c1nc(-c2cc(C(F)(F)F)cc(C(F)(F)F)c2)no1,2,11,2,-9,12,3
Cc1ccc2cc(/C=C3\N=C(c4ccccc4)OC3=O)c(N3CCOCC3)nc2c1,-21,-2,-1,2,39*,-15
Cc1nc(SCC(=O)Nc2cc(C)on2)c2c(=O)n(C)c(=O)n(C)c2n1,-15,-8,3,8,10,-8
CCOC(=O)c1[nH]c2ccc(OC)cc2c1NC(=O)CN1CCc2ccccc2C1,15,4,-1,-7,4,-3
Cc1cc(C)nc(N2CCCC(C(=O)Nc3nnc(C)s3)C2)n1 (stereo not given),-1,-12,-11,9,3,-7
COc1cc(/C=C(\C#N)c2nc3ccc(C)cc3[nH]2)c([N+](=O)[O-])cc1OC,4,6,-1,-3,9,-14
COc1cc2c(cc1OC)CN(CC(=O)Nc1ccccc1C#N)CC2,2,0,1,0,12,-12
CN1Cc2sc(N)c(C#N)c2CC1(C)C,-34,14,-3,-15,77*,-7
COc1ccc2oc(=O)c(NC(=O)C3CCCCC3)cc2c1,13,4,-3,-5,-2,2
CC(C)(C)C1CCC2(CC1)NC(=S)N(c1ccccc1)N2 (stereo not given),19,-1,1,-2,-3,-11
Cc1nc2cc(C(=O)O)ccc2n1-c1ccccc1,-2,.,0,.,13,69*
O=C(Nc1ccnc(-c2cccnc2)n1)c1ccc(Cl)cc1,-36,-13,-4,18,-2,-7
COc1cc(/C=C2/C(=O)N=C(N)N2C)cc(OC)c1OC,28,2,0,-2,6,-3
CC(C)c1ccc(N2C(=O)CC(Sc3nc4ccccc4o3)C2=O)cc1 (stereo not given),-18,24*,1,-22,6,-7
CCOc1cc(N(CC)CC)ccc1/C=C(/C#N)c1nc2ccccc2[nH]1,-202,4,-6,-2,132*[fluorescence artefact?],-50
CC(=O)c1cc(NC(=O)c2ccc(C)cc2)c(=O)oc1/C=C/N(C)C,-106,9,0,-6,122*[fluorescence artefact?],-14
O=C(CSc1nc(Cc2ccccc2)nc2ccccc12)Nc1ccc2c(c1)OCCO2,20,-7,-1,5,1,-9
CCOc1cc(-c2cc(-c3ccc(C)cc3)nc(N)c2C#N)ccc1O,-31,4,2,-2,39*,-4
COc1ccc(-c2ccc3c(N)c(C(=O)c4ccc(OC)c(OC)c4)sc3n2)cc1,-11,8,5,-9,85*[fluorescence artefact?],-17
CC(C)C(C(=O)O)N1C(=O)/C(=C/C=C/c2ccco2)SC1=S (stereo not given),-8,29*,4,-25,-76,-25
O=S(=O)(Nc1nc2ccccc2nc1N1CCN(c2ccccn2)CC1)c1ccc(Cl)cc1,5,4,4,-10,36*,-11
O=C(CCn1[nH]c(=O)c2ccccc2c1=O)N1CCOCC1,1,-8,1,7,6,-2
